Assay results from ChEMBL document CHEMBL5356993, “Novel pyrazolo[3,4-d]pyrimidine derivatives: design, synthesis, anticancer evaluation, VEGFR-2 inhibition, and antiangiogenic activity” (RSC Med Chem, 2023).

Key:
Format in all cases: functional
Details in all cases: read-out: GI
OVCAR-5 = assay: Antiproliferative activity against human OVCAR-5 cells assessed as cell growth inhibition at 10 uM incubated for 48 hrs by SRB assay relative to control
Procedure, shortened: (§1)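 Cells plated in 96-well plates at […] cells/well and preincubated 24 h at 37 °C, 5% CO2. Time-zero plates were TCA-fixed. Compound was diluted in medium with 50 µg/mL gentamicin and cells exposed for 48 h. Adherent cells fixed with 10% final TCA; suspension cells with 16% final TCA. Plates stained with 0.4% SRB in 1% acetic acid, dye solubilized in 10 mM Trizma, absorbance read at 515 nm. Percent growth calculated against time-zero and control.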

NCI-H322M = assay: Antiproliferative activity against human NCI-H322M cells assessed as cell growth inhibition at 10 uM incubated for 48 hrs by SRB assay relative to control
COLO 205 = assay: Antiproliferative activity against human COLO 205 cells assessed as cell growth inhibition at 10 uM incubated for 48 hrs by SRB assay relative to control
HT-29 = assay: Antiproliferative activity against human HT-29 cells assessed as cell growth inhibition at 10 uM incubated for 48 hrs by SRB assay relative to control; procedure, shortened: as §1
KM12 = assay: Antiproliferative activity against human KM12 cells assessed as cell growth inhibition at 10 uM incubated for 48 hrs by SRB assay relative to control; procedure, shortened: as §1
SF-268 = assay: Antiproliferative activity against human SF-268 cells assessed as cell growth inhibition at 10 uM incubated for 48 hrs by SRB assay relative to control
SF-295 = assay: Antiproliferative activity against human SF-295 cells assessed as cell growth inhibition at 10 uM incubated for 48 hrs by SRB assay relative to control; procedure, shortened: as §1
SNB-19 = assay: Antiproliferative activity against human SNB-19 cells assessed as cell growth inhibition at 10 uM incubated for 48 hrs by SRB assay relative to control
Procedure, shortened: (§2)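 Cells pre-incubated 24 h at 37°C, 5% CO2, then exposed to compound (DMSO stock diluted in medium with 50 µg/mL gentamicin) for 48 h. Adherent cells fixed with cold TCA (final 10%, 60 min, 4°C); suspension cells fixed with 16% TCA final. Stained with 0.4% SRB in 1% acetic acid for 10 min, dye solubilized in 10 mM Trizma base, absorbance read at 515 nm. Growth calculated against time-zero and untreated control plates.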

SNB-75 = assay: Antiproliferative activity against human SNB-75 cells assessed as cell growth inhibition at 10 uM incubated for 48 hrs by SRB assay relative to control; procedure, shortened: as §2
U-251 = assay: Antiproliferative activity against human U-251 cells assessed as cell growth inhibition at 10 uM incubated for 48 hrs by SRB assay relative to control; procedure, shortened: as §2
Malme-3M = assay: Antiproliferative activity against human Malme-3M cells assessed as cell growth inhibition at 10 uM incubated for 48 hrs by SRB assay relative to control
SK-MEL-2 = assay: Antiproliferative activity against human SK-MEL-2 cells assessed as cell growth inhibition at 10 uM incubated for 48 hrs by SRB assay relative to control; procedure, shortened: as §1
SK-MEL-28 = assay: Antiproliferative activity against human SK-MEL-28 cells assessed as cell growth inhibition at 10 uM incubated for 48 hrs by SRB assay relative to control; procedure, shortened: as §1
UACC-257 = assay: Antiproliferative activity against human UACC-257 cells assessed as cell growth inhibition at 10 uM incubated for 48 hrs by SRB assay relative to control; procedure, shortened: as §2
IGROV-1 = assay: Antiproliferative activity against human IGROV-1 cells assessed as cell growth inhibition at 10 uM incubated for 48 hrs by SRB assay relative to control
OVCAR-3 = assay: Antiproliferative activity against human OVCAR-3 cells assessed as cell growth inhibition at 10 uM incubated for 48 hrs by SRB assay relative to control; procedure, shortened: as §1
OVCAR-8 = assay: Antiproliferative activity against human OVCAR-8 cells assessed as cell growth inhibition at 10 uM incubated for 48 hrs by SRB assay relative to control
NCI/ADR-RES = assay: Antiproliferative activity against human NCI-ADR-RES cells assessed as cell growth inhibition at 10 uM incubated for 48 hrs by SRB assay relative to control
SK-OV-3 = assay: Antiproliferative activity against human SK-OV-3 cells assessed as cell growth inhibition at 10 uM incubated for 48 hrs by SRB assay relative to control; procedure, shortened: as §1
ACHN = assay: Antiproliferative activity against human ACHN cells assessed as cell growth inhibition at 10 uM incubated for 48 hrs by SRB assay relative to control
CAKI-1 = assay: Antiproliferative activity against human CAKI-1 cells assessed as cell growth inhibition at 10 uM incubated for 48 hrs by SRB assay relative to control
RXF 393 = assay: Antiproliferative activity against human RXF 393 cells assessed as cell growth inhibition at 10 uM incubated for 48 hrs by SRB assay relative to control; procedure, shortened: as §1
SN12C = assay: Antiproliferative activity against human SN12C cells assessed as cell growth inhibition at 10 uM incubated for 48 hrs by SRB assay relative to control
PC-3 = assay: Antiproliferative activity against human PC-3 cells assessed as cell growth inhibition at 10 uM incubated for 48 hrs by SRB assay relative to control
DU-145 = assay: Antiproliferative activity against human DU-145 cells assessed as cell growth inhibition at 10 uM incubated for 48 hrs by SRB assay relative to control
MCF7 = assay: Antiproliferative activity against human MCF7 cells assessed as cell growth inhibition at 10 uM incubated for 48 hrs by SRB assay relative to control
Hs-578T = assay: Antiproliferative activity against human Hs-578T cells assessed as cell growth inhibition at 10 uM incubated for 48 hrs by SRB assay relative to control; procedure, shortened: as §1
BT-549 = assay: Antiproliferative activity against human BT-549 cells assessed as cell growth inhibition at 10 uM incubated for 48 hrs by SRB assay relative to control
MDA-MB-468 = assay: Antiproliferative activity against human MDA-MB-468 cells assessed as cell growth inhibition at 10 uM incubated for 48 hrs by SRB assay relative to control
NCI-H226 = assay: Antiproliferative activity against human NCI-H226 cells assessed as cell growth inhibition at 10 uM incubated for 48 hrs by SRB assay relative to control; procedure, shortened: as §1
HOP-92 = assay: Antiproliferative activity against human HOP-92 cells assessed as cell growth inhibition at 10 uM incubated for 48 hrs by SRB assay relative to control; procedure, shortened: as §1
A549 = assay: Antiproliferative activity against human A549 cells assessed as cell growth inhibition at 10 uM incubated for 48 hrs by SRB assay relative to control
RPMI-8226 = assay: Antiproliferative activity against human RPMI-8226 cells assessed as cell growth inhibition at 10 uM incubated for 48 hrs by SRB assay relative to control
MOLT-4 = assay: Antiproliferative activity against human MOLT-4 cells assessed as cell growth inhibition at 10 uM incubated for 48 hrs by SRB assay relative to control

Structure (SMILES) | inhibition of growth at 10 µM (OVCAR-5) [%] | inhibition of growth at 10 µM (NCI-H322M) [%] | inhibition of growth at 10 µM (COLO 205) [%] | inhibition of growth at 10 µM (HT-29) [%] | inhibition of growth at 10 µM (KM12) [%] | inhibition of growth at 10 µM (SF-268) [%] | inhibition of growth at 10 µM (SF-295) [%] | inhibition of growth at 10 µM (SNB-19) [%] | inhibition of growth at 10 µM (SNB-75) [%] | inhibition of growth at 10 µM (U-251) [%] | inhibition of growth at 10 µM (Malme-3M) [%] | inhibition of growth at 10 µM (SK-MEL-2) [%] | inhibition of growth at 10 µM (SK-MEL-28) [%] | inhibition of growth at 10 µM (UACC-257) [%] | inhibition of growth at 10 µM (IGROV-1) [%] | inhibition of growth at 10 µM (OVCAR-3) [%] | inhibition of growth at 10 µM (OVCAR-8) [%] | inhibition of growth at 10 µM (NCI/ADR-RES) [%] | inhibition of growth at 10 µM (SK-OV-3) [%] | inhibition of growth at 10 µM (ACHN) [%] | further results
Cc1nc2c(cnn2-c2ccccc2)c(=O)n1-c1ccc(NC(=O)c2ccc([N+](=O)[O-])cc2)cc1 | < 15 | 17.2 | 25.9 | 21.6 | 20.4 | < 15 | 56.3 | 25.4 | 32.9 | < 15 | 34 | 29.3 | 18.2 | 50.8 | 31.1 | < 15 | 34.1 | 47.2 | < 15 | 39.6 | inhibition of growth at 10 µM (CAKI-1): 31.5%; inhibition of growth at 10 µM (RXF 393): 26.4%; inhibition of growth at 10 µM (SN12C): 29%; inhibition of growth at 10 µM (PC-3): 33.7%; inhibition of growth at 10 µM (DU-145): 21%; inhibition of growth at 10 µM (MCF7): 56.7%; inhibition of growth at 10 µM (Hs-578T): 23.1%; inhibition of growth at 10 µM (BT-549): 48.8%; inhibition of growth at 10 µM (MDA-MB-468): 68.6%; inhibition of growth at 10 µM (NCI-H226): 50.8%; inhibition of growth at 10 µM (HOP-92): < 15%; inhibition of growth at 10 µM (A549): 33%; inhibition of growth at 10 µM (RPMI-8226): 47.7%; inhibition of growth at 10 µM (MOLT-4): 63.4%
Cc1nc2c(cnn2-c2ccccc2)c(=O)n1-c1ccc(N2C(=O)C=CC2=O)cc1 | < 15 | < 15 | < 15 | < 15 | < 15 | < 15 | < 15 | < 15 | < 15 | < 15 | < 15 | < 15 | < 15 | < 15 | < 15 | < 15 | < 15 | < 15 | < 15 | < 15 | inhibition of growth at 10 µM (CAKI-1): < 15%; inhibition of growth at 10 µM (RXF 393): < 15%; inhibition of growth at 10 µM (SN12C): < 15%; inhibition of growth at 10 µM (PC-3): < 15%; inhibition of growth at 10 µM (DU-145): < 15%; inhibition of growth at 10 µM (MCF7): < 15%; inhibition of growth at 10 µM (Hs-578T): < 15%; inhibition of growth at 10 µM (BT-549): < 15%; inhibition of growth at 10 µM (MDA-MB-468): 18.6%; inhibition of growth at 10 µM (NCI-H226): < 15%; inhibition of growth at 10 µM (HOP-92): < 15%; inhibition of growth at 10 µM (A549): < 15%; inhibition of growth at 10 µM (RPMI-8226): < 15%; inhibition of growth at 10 µM (MOLT-4): < 15%
